Rows were chosen to be rich in hits. Some 2.6% of all compounds tested hit in one or more screens of this group.
Yeast life ext: yeast lifespan extension; 0.68% of 130,000 active; S. cerevisiae growth with nicotinamide, OD615; deaD strain in restrictive glucose medium; inhibition of the nicotinamide effect, % at 10 µM;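 active = inhibition above a set limit, placed 3 SD over the median of all compounds, cut at about 26% in these data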
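Assay system: engineered S. cerevisiae DeaD replicative-lifespan strain, galactose-grown log-phase cells; Buffer or medium: CSMM-D glucose medium, restrictive; Probe or stimulus: nicotinamide 1.5 mM; Compound: single dose 10 µM compound, 0.25% DMSO; Schedule: 4 h preincubation then 48 h treatment at 30 °C; Technique: OD615 measurement.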
RAM network inh: blocks the yeast RAM network; S. cerevisiae dse1pr::URA3 reporter, 5-FOA growth OD615, 2 d; analog-sensitive cbk1-as2 kinase mutant strain; inhibition, % at 50 µM; 1.8% of 190,000 active; AID 868;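 active = inhibition above a set limit, 3 SD over mean compound inhibition, cut at about 8.4% in these data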;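 also: inhibition rescues growth on 5-FOA so higher OD means more RAM inhibition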
BB579 growth dn: yeast BB579 growth reduction in restrictive medium; inhibition, % at 10 µM; 0.51% of 140,000 active; AID 804; S. cerevisiae BB579 growth, OD615, 48 h;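 active = inhibition above a set limit, 3 SD over the mean compound inhibition, cut at about 44% in these data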
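Assay system – yeast BB579 (DeaD) · Dosing – single compound dose of 10 µM, 0.25% DMSO final · Detection – OD615 turbidity measurement · Buffer or medium – CSMM-D restrictive synthetic medium containing dextrose (glucose) · Benchmarks – positive control amphotericin B 10 µg/mL · Incubation – 48 h exposure, 30 °C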
RAM 5-FOA: restores 5-FOA growth of efflux-deficient yeast. S. cerevisiae efflux-deficient reporter strain, 5-FOA growth OD615, 2 days. max inhibition, %. shares compounds with RAM network inh. 1,200 tested, under 10 active; call rule not given here
A number is an active result; 0 = inactive; - = not tested or not shown.

SMILES | Yeast life ext | RAM network inh | BB579 growth dn | RAM 5-FOA
CCn1c(CNC(=O)c2ccccc2F)nnc1SCC(=O)NC1CCCCC1C (stereo not drawn) | - | 0 | - | -
CCOC(=O)c1c(-c2cccc([N+](=O)[O-])c2)csc1NC(=O)CCCOc1ccccc1OC | - | 15 | 0 | 0
CCCCn1c(SCc2nc(N)nc(N3CCCCC3)n2)nc2c1c(=O)n(C)c(=O)n2C | 0 | 0 | 0 | -
CCCC1S/C(=N/N=C/c2ccc(OC)cc2)N(Cc2ccccc2)C1=O (stereo not drawn) | 0 | 15 | 0 | 0
CCCCCCCCC(=O)N/N=C/c1ccccn1 | 0 | 0 | 0 | -
O=C(Nc1ccc2c(c1)OCO2)C1CCCN1C(=O)OCc1ccccc1 (stereo not drawn) | 0 | 0 | 0 | -
CC(C)(C)C(=O)COC(=O)C1CC(=O)N(c2ccccc2)C1 (stereo not drawn) | - | 0 | - | -
O=C(NC1CC2CCCC(C1)N2C(=S)NCCc1ccccc1)C1CC1 (stereo not drawn) | - | 0 | - | -
COc1ccc(CCNC(=O)CCc2ccc(S(=O)(=O)NCC(C)C)cc2)cc1OC | - | 0 | - | -
Cc1[nH]c2ccccc2c1/C=N/Nc1ccc([N+](=O)[O-])cc1S(=O)(=O)Nc1ccc(Cl)cc1 | 0 | 13.8 | 0 | 0
COc1cc(-c2noc(-c3cccs3)n2)cc(OC)c1OC | 0 | 0 | 0 | -
CCOc1ccccc1NS(=O)(=O)c1cn(C)nc1C | - | 0 | - | -
Cc1ccc(N2CCN(S(=O)(=O)N3CCCCC3)CC2)cc1Cl | 0 | 0 | 0 | -
CCCCc1ccc(-c2csc(/C(C#N)=C/c3ccc(C)o3)n2)cc1 | 0 | 13 | 0 | 0
CC(=O)c1sc(N/N=C2\CC3CC2C(C)C3(C)C)nc1C (stereo not drawn) | - | 0 | - | -
O=C(O)CCN1C(=O)/C(=C/c2cn(-c3ccccc3)nc2-c2cccs2)SC1=S | - | 12 | - | 0
Fc1ccc(C2CC(c3cccs3)=NN2c2ccccc2)cc1 (stereo not drawn) | - | 12.0 | - | 0
COc1ccc(CN(CCO)CCO)cc1[N+](=O)[O-] | 0 | 0 | 0 | -
CCOC(=O)c1c(-c2cccc([N+](=O)[O-])c2)csc1NC(=O)CCCOc1ccccc1 | 0 | 14 | 0 | 0
O=C(CC1CCC1)NC(c1ccccc1)c1ccccc1 | - | 0 | - | -
C=CCOC(=O)C1=C[C@@H](c2csc3ccccc23)C[C@@H](OCc2ccc(CO)cc2)O1 | - | 14 | - | 0
C/C=C/c1ccc(OCCCCN2CCN(CC)CC2)c(OC)c1 | - | 0 | - | -
CCOC(=O)CSC1=C(C#N)C(c2ccc(F)cc2)C(C(C)=O)=C(C)N1 (stereo not drawn) | 0 | 0 | 0 | -
O=C(/C=C/NNC(=O)c1ccccc1)c1ccc(Br)cc1 | 0 | 0 | 0 | -
CC(=O)OCCCNc1cc(Sc2ccc(Cl)cc2)c2nonc2c1[N+](=O)[O-] | 0 | 11.6 | 0 | 0
SMILES | Yeast life ext | RAM network inh | BB579 growth dn | RAM 5-FOA
O=C(O)COCC(=O)Nc1ccc(-n2cnnn2)cc1 | - | 0 | - | -
O=C(COC(=O)/C=C/c1ccco1)Nc1ccc(F)cc1Cl | - | 0 | - | -
Cc1ccc(NC(=O)CC(C(=O)O)c2ccccc2)cc1 (stereo not drawn) | 0 | 0 | 0 | -
COc1ccc(/C=C/C(=O)c2ccccc2)cc1COc1ccc(F)cc1 | 0 | 18.8 | 0 | 0
CCCCNC(=S)N(C)/N=C/c1ccc(OCC(=O)Nc2ccc(OC)cc2)c(OC)c1 | 0 | 15.1 | 0 | 0
CS/C(=N\S(=O)(=O)c1ccc(Cl)cc1)c1ccccc1 | 0 | 0 | 0 | -
O=C(CSc1nncs1)Nc1ccc2c(c1)OCO2 | - | 0 | - | -
C=CCn1c(-c2ccc(Cl)cc2)cnc1SC(C)C(=O)NC(N)=O (stereo not drawn) | - | 0 | - | -
COc1cccc(-c2ccc(C#N)c(OC(=O)c3c(Cl)cccc3Cl)n2)c1 | 0 | 12 | 0 | 0
O=C(NC(=S)N1CCN(c2ccccn2)CC1)c1ccco1 | - | 0 | - | -
CN1CCN(NC(=O)c2cn(-c3ccccc3)nc2-c2ccc(OC(F)F)cc2)CC1 | - | 0 | - | -
O=C(CCc1ccc(CCC(=O)c2cccs2)s1)c1cccs1 | 0 | 16.7 | 0 | 0
CC(C)CC(COCc1cccc(Cl)c1)N1CCN(C(=O)c2cccc(C(F)(F)F)c2)CCC1=O (stereo not drawn) | 0 | 0 | 0 | -
O=C(c1ccco1)N1CCN(C(=O)c2cc3sccc3n2Cc2ccccc2)CC1 | 0 | 0 | 0 | -
CCCCN(CCCC)S(=O)(=O)c1ccc(NC(=O)c2cccs2)cc1 | 0 | 16.2 | 0 | 0
O=C(/C=C/c1ccc(-c2ccccc2[N+](=O)[O-])o1)c1ccccc1 | 0 | 15.8 | 0 | 0
Cc1ccc(C(=O)/C=C/c2cn(CC(O)CN3CCOCC3)c3ccccc23)cc1 (stereo not drawn) | 0 | 19 | 0 | 0
O=C(CCCc1nc2ccccc2s1)NNC(=O)CCN1CCN(Cc2ccccc2)CC1 | - | 0 | - | -
CCOC(=O)C1CCN(S(=O)(=O)C(F)(F)c2nc3ccccc3s2)CC1 | 0 | 0 | 0 | 0
COc1ccc(NS(=O)(=O)c2ccc3oc(SCc4ccc(F)cc4)nc3c2)cc1 | 0 | 13 | 0 | 0
Cc1cc(OCCn2cc(/C(N)=N/O)c3ccccc32)ccc1Cl | 0 | 0 | 0 | -
CCCCCOc1ccc(C(=O)OCC(=O)Nc2cc(C)c(C)cc2[N+](=O)[O-])cc1 | 0 | 11.6 | 0 | 0
CC1(C)CC(=O)C2=C(C1)c1c(ccc3ccccc13)NC2c1ccco1 (stereo not drawn) | 0 | 15.8 | 0 | 0
CCc1cccc2c(/C=N/NC(=O)c3cccc(S(=O)(=O)Nc4ccccc4Cl)c3)c[nH]c12 | 0 | 0 | 0 | -
COCCN1C(=O)/C(=C/c2ccc(N3CCCC3)cc2C)SC1=S | - | 16 | - | 0
SMILES | Yeast life ext | RAM network inh | BB579 growth dn | RAM 5-FOA
COc1cccc(NC(=S)NCc2ccc3c(c2)cc(C)n3C)c1 | - | 11.7 | - | 0
Clc1cccc(Nc2nc(-c3cccnc3)cs2)c1 | - | 0 | - | -
O=C(Nc1ccccc1N1CCOCC1)c1cccc(NS(=O)(=O)c2ccc(F)c(F)c2)c1 | - | 0 | - | -
OC(CNCc1ccccc1)Cn1ccc2ccccc21 (stereo not drawn) | 0 | 0 | 0 | -
O=C(c1ccccc1)N(Cc1cccnc1)C1(C(=O)Nc2ccccc2)CCCCC1 | 0 | 16 | 0 | 0
S=C(NC1CCCCC1)N(CCc1ccccc1)CCc1ccccc1 | 0 | 0 | 0 | -
COC(=O)C1=C(C(=O)OC)C(c2cc(Cl)ccc2O)c2sc(=O)[nH]c2S1 (stereo not drawn) | 0 | 0 | 0 | -
COc1ccc(C(=O)/C(=C/c2cccs2)c2nc3ccccc3o2)cc1 | 0 | 0 | 0 | -
O=C(COC(=O)c1ccc(CO)cc1)NCc1cccs1 | 0 | 0 | 0 | -
O=C(c1cccc(C(F)(F)F)c1)c1c[nH]c(C(=O)NCCCN2CCOCC2)c1 | - | 0 | - | -
Cc1ccc(NC(=S)N(Cc2ccc(Br)cc2)Cc2ccc(C(=O)O)cc2)cc1C | - | 0 | - | -
Cc1cc(C(=O)NCCc2ccc(Cl)cc2)no1 | - | 0 | - | -
O=C1CC2c3ccccc3C1C1C(=O)N(CCc3ccccc3)C(=O)C21 (stereo not drawn) | - | 0 | - | -
CCOC(=O)c1c(NC(=O)CSc2ncccn2)sc2c1CCN(Cc1ccccc1)C2 | 0 | 0 | 0 | -
